Where a SMILES comes first, the peptide text is derived from it. [ ]: non-standard residue; d: D form. The star is where a group is joined. Gly(1-amidinopiperidin-4-yl) = N=C(N)N1CCC([C@H](N)C(=O)O)CC1; FITC = O=C1OC2(c3ccc(O)cc3Oc3cc(O)ccc32)c2ccc(NC(=S)*)cc21; DTPA = O=C(O)CN(CCN(CC(=O)O)CC(=O)O)CCN(CC(=O)O)CC(=O)*; Gly(piperidin-4-yl) = N[C@H](C(=O)O)C1CCNCC1; Tle = CC(C)(C)[C@H](N)C(=O)O
What was measured:
Mus musculus [1] = experiment: Biodistribution of [111In]-DTPA-NT in HT-29 tumor implanted SCID mice pancreas at 4 hr postinjection LSA administration; assay type: ADME, organism-based; conditions: in vivo
Method in brief: (§1)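 Receptor-blocking (low specific activity) arm in male SCID mice with s.c. HT29 flank xenografts of about 0.3 g. Two animals received the same activity (10 μCi, jugular vein) diluted with cold NT to 0.5 Ci/mmol. Tissues were collected after cervical dislocation, radioassayed, and expressed as %ID/g.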

Mus musculus [2] = experiment: Biodistribution of [111In]-DTPA-NT in HT-29 tumor implanted SCID mice spleen at 1 hr postinjection; assay type: ADME, organism-based; conditions: in vivo
Method in brief: (§2)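 Male SCID mice bore HT29 xenografts from 1 × 10^6 cells given s.c. in both rear flanks. Tumours reached about 0.3 g by day 14. Under Metofane anaesthesia, mice received 20 μL (10 μCi) of 111In-DTPA-NT analogue (1400 Ci/mmol) via the jugular vein. Groups of n = 3 were killed by cervical dislocation at 1 and 4 h. Blood and tissues were gamma-counted and reported as %ID/g ± SE.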

Mus musculus [3] = experiment: Biodistribution of [111In]-DTPA-NT in HT-29 tumor implanted SCID mice spleen at 4 hr postinjection LSA administration; assay type: ADME, organism-based; conditions: in vivo; method in brief: as §1
Mus musculus [4] = experiment: Biodistribution of [111In]DTPA-NT in HT-29 tumor implanted SCID mice tumor at 1 h postinjection; assay type: ADME, organism-based; conditions: in vivo; method in brief: as §2
Mus musculus [5] = experiment: Biodistribution of [111In]-DTPA-NT in HT-29 tumor implanted SCID mice tumor at 4 hr postinjection; assay type: ADME, organism-based; conditions: in vivo; method in brief: as §2
Mus musculus [6] = experiment: Biodistribution of [111In]DTPA-NT in HT-29 tumor implanted SCID mice tumor at 4 h postinjection LSA administration; assay type: ADME, organism-based; conditions: in vivo; method in brief: as §1
Mus musculus [7] = experiment: Biodistribution of [111In]DTPA-NT in HT-29 tumor implanted SCID mice blood at 1 h postinjection; assay type: ADME, organism-based; conditions: in vivo; method in brief: as §2
Mus musculus [8] = experiment: Biodistribution of [111In]DTPA-NT in HT-29 tumor implanted SCID mice blood at 4 h postinjection; assay type: ADME, organism-based; conditions: in vivo; method in brief: as §2
Mus musculus [9] = experiment: Biodistribution of [111In]-DTPA-NT in HT-29 tumor implanted SCID mice blood at 4 hr postinjection LSA administration; assay type: ADME, organism-based; conditions: in vivo; method in brief: as §1
Mus musculus [10] = experiment: Biodistribution of [111In]DTPA-NT in HT-29 tumor implanted SCID mice kidneys at 1 h postinjection; assay type: ADME, organism-based, Kidney; conditions: in vivo; method in brief: as §2
Mus musculus [11] = experiment: Biodistribution of [111In]DTPA-NT in HT-29 tumor implanted SCID mice kidneys at 4 h postinjection; assay type: ADME, organism-based, Kidney; conditions: in vivo; method in brief: as §2
Mus musculus [12] = experiment: Biodistribution of [111In]-DTPA-NT in HT-29 tumor implanted SCID mice kidneys at 4 hr postinjection LSA administration; assay type: ADME, organism-based, Kidney; conditions: in vivo; method in brief: as §1
Mus musculus [13] = experiment: Biodistribution of [111In]DTPA-NT in HT-29 tumor implanted SCID mice liver at 1 h postinjection; assay type: ADME, organism-based; conditions: in vivo; method in brief: as §2
Mus musculus [14] = experiment: Biodistribution of [111In]DTPA-NT in HT-29 tumor implanted SCID mice liver at 4 h postinjection; assay type: ADME, organism-based; conditions: in vivo; method in brief: as §2
Mus musculus [15] = experiment: Biodistribution of [111In]-DTPA-NT in HT-29 tumor implanted SCID mice liver at 4 hr postinjection LSA administration; assay type: ADME, organism-based; conditions: in vivo; method in brief: as §1
Mus musculus [16] = experiment: Biodistribution of [111In]DTPA-NT in HT-29 tumor implanted SCID mice muscle at 1 h postinjection; assay type: ADME, organism-based, Muscle tissue; conditions: in vivo; method in brief: as §2
Mus musculus [17] = experiment: Biodistribution of [111In]DTPA-NT in HT-29 tumor implanted SCID mice muscle at 4 h postinjection; assay type: ADME, organism-based, Muscle tissue; conditions: in vivo; method in brief: as §2
Mus musculus [18] = experiment: Biodistribution of [111In]-DTPA-NT in HT-29 tumor implanted SCID mice muscle at 4 hr postinjection LSA administration; assay type: ADME, organism-based, Muscle tissue; conditions: in vivo; method in brief: as §1
Mus musculus [19] = experiment: Biodistribution of [111In]DTPA-NT in HT-29 tumor implanted SCID mice pancreas at 1 h postinjection; assay type: ADME, organism-based; conditions: in vivo; method in brief: as §2
Mus musculus [20] = experiment: Biodistribution of [111In]-DTPA-NT in HT-29 tumor implanted SCID mice pancreas at 4 h postinjection; assay type: ADME, organism-based; conditions: in vivo; method in brief: as §2
[21] = target: Neurotensin receptor type 1 (Homo sapiens, UniProt P30989); experiment: Binding affinity towards neurotensin receptor in membranes prepared from HT-29 cell line, relative to [111In]-labeled neurotensin peptide
Sequence of Neurotensin receptor type 1 (P30989 whole entry): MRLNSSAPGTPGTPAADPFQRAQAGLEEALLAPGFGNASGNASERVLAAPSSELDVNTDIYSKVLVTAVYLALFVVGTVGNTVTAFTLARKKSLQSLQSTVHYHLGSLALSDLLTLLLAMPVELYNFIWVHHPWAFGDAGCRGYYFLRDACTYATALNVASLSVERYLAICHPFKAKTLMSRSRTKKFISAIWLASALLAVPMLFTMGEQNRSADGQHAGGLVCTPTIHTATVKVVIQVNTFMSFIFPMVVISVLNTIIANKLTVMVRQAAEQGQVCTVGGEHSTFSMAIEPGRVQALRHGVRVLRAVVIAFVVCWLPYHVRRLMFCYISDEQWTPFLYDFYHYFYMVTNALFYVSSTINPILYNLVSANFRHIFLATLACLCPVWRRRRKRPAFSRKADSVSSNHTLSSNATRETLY

Mus musculus [22] = experiment: Biodistribution of [111In]DTPA-NT in HT-29 tumor implanted SCID mice spleen at 4 h postinjection; assay type: ADME, organism-based; conditions: in vivo; method in brief: as §2

CC(C)C[C@H](NC(=O)[C@@H](NC(=O)[C@H](Cc1ccc(O)cc1)NC(=O)[C@@H]1CCCN1C(=O)[C@H](CCCN=C(N)N)NC(=O)[C@@H](NC(=O)[C@@H]1CCCN1C(=O)[C@@H](NC(=O)CN(CCN(CCN(CC(=O)O)CC(=O)O)CC(=O)O)CC(=O)O)C1CCNCC1)C1CCN(C(=N)N)CC1)C(C)(C)C)C(=O)O ({DTPA}-[Gly(piperidin-4-yl)]P[Gly(1-amidinopiperidin-4-yl)]RPY[Tle]L-OH)
ID/g tissue (Mus musculus [1]): 0.051%
ID/g tissue (Mus musculus [2]): 0.18%
ID/g tissue (Mus musculus [3]): 0.088%
ID/g tissue (Mus musculus [4]): 2.831%
ID/g tissue (Mus musculus [5]): 2.177%
ID/g tissue (Mus musculus [6]): 0.263%
ID/g tissue (Mus musculus [7]): 0.416%
ID/g tissue (Mus musculus [8]): 0.03%
ID/g tissue (Mus musculus [9]): 0.027%
ID/g tissue (Mus musculus [10]): 6.141%
ID/g tissue (Mus musculus [11]): 4.841%
ID/g tissue (Mus musculus [12]): 5.725%
ID/g tissue (Mus musculus [13]): 0.203%
ID/g tissue (Mus musculus [14]): 0.133%
ID/g tissue (Mus musculus [15]): 0.168%
ID/g tissue (Mus musculus [16]): 0.092%
ID/g tissue (Mus musculus [17]): 0.021%
ID/g tissue (Mus musculus [18]): 0.03%
ID/g tissue (Mus musculus [19]): 0.152%
ID/g tissue (Mus musculus [20]): 0.03%
IC50 [21]: 0.3 nM
ID/g tissue (Mus musculus [22]): 0.085%

CC(C)C[C@H](NC(=O)[C@@H](NC(=O)[C@H](Cc1ccc(O)cc1)NC(=O)[C@@H]1CCCN1C(=O)[C@@H](NC(=O)[C@@H](NC(=O)[C@@H]1CCCN1C(=O)[C@@H](CCCCN)NC(=O)CN(CCN(CCN(CC(=O)O)CC(=O)O)CC(=O)O)CC(=O)O)C1CCN(C(=N)N)CC1)C1CCNCC1)C(C)(C)C)C(=O)O
IC50 ([21]; ht-29): 59.6 nM

CC(C)(C)[C@H](NC(=O)[C@H](Cc1ccc(O)cc1)NC(=O)[C@@H]1CCCN1C(=O)[C@H](CCCN=C(N)N)NC(=O)[C@@H](NC(=O)[C@@H]1CCCN1C(=O)[C@@H](CCCCN)NC(=O)CN(CCN(CCN(CC(=O)O)CC(=O)O)CC(=O)O)CC(=O)O)C1CCN(C(=N)N)CC1)C(=O)N[C@@H](CC1CCCCC1)C(=O)O
IC50 [21]: 11.7 nM

CC(C)C[C@H](NC(=O)[C@@H](NC(=O)[C@H](Cc1ccc(O)cc1)NC(=O)[C@@H]1CCN1C(=O)[C@H](CCCN=C(N)N)NC(=O)[C@@H](NC(=O)[C@H](CCCN=C(N)N)NC(=O)[C@@H]1CCCN1C(=O)[C@@H](CCCCN)NC(=O)CN(CCN(CCN(CC(=O)O)CC(=O)O)CC(=O)O)CC(=O)O)C1CCN(C(=N)N)CC1)C(C)(C)C)C(=O)O
IC50 [21]: 113 nM

CC[C@H](C)[C@H](NC(=O)[C@H](Cc1ccc(O)cc1)NC(=O)[C@@H]1CCCN1C(=O)[C@H](CCCN=C(N)N)NC(=O)[C@H](Cc1ccc(NC(=N)N)cc1)NC(=O)[C@@H]1CCCN1C(=O)[C@@H](CCCCN)NC(=O)CN(CCN(CCN(CC(=O)O)CC(=O)O)CC(=O)O)CC(=O)O)C(=O)N[C@@H](CC(C)C)C(=O)O
IC50 [21]: 0.5 nM

CC(C)(C)[C@H](NC(=O)[C@H](Cc1ccc(O)cc1)NC(=O)[C@@H]1CCCN1C(=O)[C@H](CCCN=C(N)N)NC(=O)[C@@H](NC(=O)[C@@H]1CCCN1C(=O)[C@H](CCCCN)NC(=O)[C@H](CC(N)=O)NC(=O)[C@H](CCC(=O)O)NC(=O)[C@@H](Cc1ccc(O)cc1)NC(=O)CN(CCN(CCN(CC(=O)O)CC(=O)O)CC(=O)O)CC(=O)O)C1CCN(C(=N)N)CC1)C(=O)N[C@@H](CC1CCCCC1)C(=O)O
IC50 [21]: 0.6 nM

CC(C)C[C@H](NC(=O)[C@@H](NC(=O)[C@H](Cc1ccc(O)cc1)NC(=O)[C@@H]1CCCN1C(=O)[C@H](CCCNC(=N)N)NC(=O)[C@@H](NC(=O)[C@H](CCCN=C(N)N)NC(=O)[C@@H]1CCN1C(=O)[C@@H](CCCCN)NC(=O)CN(CCN(CCN(CC(=O)O)CC(=O)O)CC(=O)O)CC(=O)O)C1CCN(C(=N)N)CC1)C(C)(C)C)C(=O)O
IC50 [21]: 11.5 nM

CC(C)C[C@H](NC(=O)[C@@H](NC(=O)[C@H](Cc1ccc(O)cc1)NC(=O)[C@@H]1CCCN1C(=O)[C@H](CCCN=C(N)N)NC(=O)[C@@H](NC(=O)[C@@H]1CCCN1C(=O)[C@@H](NC(=S)Nc1ccc2c(c1)C(=O)OC21c2ccc(O)cc2Oc2cc(O)ccc21)C1CCNCC1)C1CCN(C(=N)N)CC1)C(C)(C)C)C(=O)O ({FITC}-[Gly(piperidin-4-yl)]P[Gly(1-amidinopiperidin-4-yl)]RPY[Tle]L-OH)
IC50 ([21]; ht-29): 0.5 nM
